Source: ChEMBL document CHEMBL1157983, “Novel labdane diterpenes from the insecticidal plant hyptis spicigera1” (1999)
Values after ≈ are worked out from the molar mass of the structure shown. Active and inactive are the calls of the source. No cut-off for these calls is given here.

How the values were obtained:
KB [1] = experiment: Cytotoxicity against human KB cells after 72 hrs by SRB assay; format: functional; settings: read-out: ED50 (the source's name)
Procedure, shortened: (§1)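 KB (nasopharyngeal) and HCT-15 (colon) lines kept in RPMI 1640 with 10% FBS at 37 °C, 5% CO2. Log-phase cells were exposed in triplicate to 0.16-20 µg/mL of sample for 72 h. Cell density was read by sulforhodamine staining. ED50 (50% growth inhibition versus control) was estimated from a semilog plot of concentration against percent viable cells. Ellipticine served as positive control.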

HCT-15 [2] = experiment: Cytotoxicity against human HCT-15 cells after 72 hrs by SRB assay; format: functional; settings: HCT-15, 72 h, read-out: ED50 (the source's name); procedure, shortened: as §1
KB [3] = experiment: Cytotoxicity against human KB cells up to 20 ug/mL after 72 hrs by SRB assay; format: functional, cell-based; procedure, shortened: as §1
HCT-15 [4] = experiment: Cytotoxicity against human HCT-15 cells at 20 ug/mL after 72 hrs by SRB assay; format: functional, cell-based
Ostrinia nubilalis = experiment: Insecticidal activity against Ostrinia nubilalis larvae after 4 to 6 days; format: functional, organism-based
Procedure, shortened: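 Samples were dissolved in 95% EtOH and mixed into agar-based meridic diet at final 5, 50 and 100 ppm. European corn borer larvae were reared on it at 25 °C, about 80% RH, with a 16:8 light:dark cycle. Mortality and larval weight were recorded every 4-6 days over the growth period. ANOVA with Tukey's multiple range test.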

Row | SMILES | EC50 (KB [1]) [µg/mL] | EC50 (HCT-15 [2]) [µg/mL] | Activity (KB [3]) | Activity (HCT-15 [4]) | Activity (Ostrinia nubilalis)
1 | Cc1c2ccncc2c(C)c2c1[nH]c1ccccc12 [ELLIPTECINE] | 0.1 (≈ 0.406 µM) | 0.17 (≈ 0.69 µM) |  |  | 
2 | C=C1[C@H](O)C[C@H]2[C@@](C)(COC(C)=O)C[C@H](O)C[C@]2(C)[C@H]1CCC(C)=O |  |  | inactive | inactive | 
3 | C=C1[C@H](O)C[C@@H]2[C@](C)(CO)C[C@@H](O)C[C@@]2(C)[C@H]1CC/C(C)=C\CO |  |  | inactive | inactive | 
4 | C=C1[C@H](O)C[C@H]2[C@@](C)(COC(C)=O)C[C@H](O)C[C@]2(C)[C@H]1CC/C(C)=C\C=O | 11 (≈ 29.1 µM) | 11 (≈ 29.1 µM) |  |  | 
5 | C=C1[C@H](OC(C)=O)C[C@H]2[C@@](C)(COC(C)=O)C[C@H](O)C[C@]2(C)[C@H]1CC/C(C)=C\COC(C)=O |  |  | inactive | inactive | 
6 | C=C1[C@H](O)C[C@H]2[C@@](C)(COC(C)=O)C[C@H](O)C[C@]2(C)[C@H]1CC/C(C)=C\CO | 19.4 (≈ 51 µM) | 8.7 (≈ 22.9 µM) |  |  | 
7 | C=C1[C@H](O)C[C@H]2[C@@](C)(COC(C)=O)CC(=O)C[C@]2(C)[C@H]1CC/C(C)=C\CO | 11 (≈ 29.1 µM) | 11 (≈ 29.1 µM) |  |  | 
8 | C=C1[C@H](O)C[C@H]2[C@@](C)(COC(C)=O)C[C@H](O)C[C@]2(C)[C@H]1CC/C(C)=C\COC(C)=O |  |  | inactive | inactive | Active
